This note sets out measurements from the RNAGym collection of RNA variant scans (doi:10.1126/science.aae0568).

B1: tRNA (parent)
chain: GUUCCGUUGGCGUAAUGGUAACGCGUCUCCCUCCUAAGGAGAAGACUGCGGGUUCGAGUCCCGUACGGAACG

This sample holds only a part of the variants without activity. Where only a bound is given, the exact number is not on record here.

Variants of B1 are the subject of the data set. The data set can be described thus: yeast fitness relative to wild type (ratio to wild type); higher = fitter; tRNA-Arg(CCU), competitive growth, 37 C, YPD. The method, boiled down: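 Variants of the tRNA-Arg(CCU) gene, chemically synthesised with a 3% per-site mutation rate at 69 sites, were placed at the native genomic locus in Saccharomyces cerevisiae. The pooled strains were competed in YPD at 37°C for 24 hours in six parallel replicates. Gene amplicons from the start population and from each end population were read by 100-nucleotide paired-end sequencing. Darwinian fitness relative to wild type came from changes in genotype frequencies; genotypes needed ≥ 100 starting reads, and estimates < 0.5 were set to 0.5.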
On to GUCCCGUUGGUGUAAUGGUAACGCGUCUCCCUCCUAAGGAGAAGACUGCGGGUUCGAGUCGCGUCCGGAACG [U3C C11U C61G A65C], for which the yeast fitness is ≤ 0.5.

In the case of GUCCCGUUGGCGUAAUGGUAACGCGUCUCCCUCCUAAGGGGAAGAAUGCGGGUUCGAGUCCGGUACGGUACG [U3C A40G C46A C62G A69U], the yeast fitness is ≤ 0.5.

Regarding GUCCCGUUGGAGUACUGGUAACGAGUAUCCCUCCUAAGGACAAGACUGCGGGUUCGAGUCCCGUACGGAACG [U3C C11A A15C C24A C27A G41C], the yeast fitness is ≤ 0.5.

For GUCCCGUUGGGGUAAUGGUAACGCGUCUCCCUCCUAAGGAGAAGACUGCGGGUUCGGGUCCCGUACGGAACG [U3C C11G A57G], the yeast fitness is ≤ 0.5.

Regarding GUCGCGUUGGCGUAAUGGUAACGCGUCCCCCUCCUAAGGAGACGACUGCGGGUUCGAGUCCCGUACGGAACG [U3C C4G U28C A43C], the yeast fitness is ≤ 0.5.

In the case of GUCCCGUUGGUGUAAUGGUAAAGCGUCUGCCUUCUAAGGAGAAGACUGCGGGUUCGAGUCCCGCACGGACCG [U3C C11U C22A C29G C33U U64C A70C], the yeast fitness was ≤ 0.5.

Turning to GUCCCGUUGGCGUAAUGGUAACGGGUCUCCCUCCUAAGGAGAAAACUGCGGGUUCGAGUCCCGUACGGAACG [U3C C24G G44A], the yeast fitness was ≤ 0.5.

For the variant GUCCCGUUGGAGUAAUGGUAACGCGUCUCCCGCCUAAGGAGAAGACUGCGGGUUCGAGUCAAGUACGGAACG [U3C C11A U32G C61A C62A], the yeast fitness came to 0.587.

Regarding GUCCCGUUGGCGUAAUGGUAAGGCGUGUCCGUCCUAAGGAGAAGACUGCGGGUUCGAGUCGCGUACGGUACG [U3C C22G C27G C31G C61G A69U], the yeast fitness was 0.615.

In the case of GUCCCGUUGGCGUAAUGGUAACGCGUCUCCCUCCUAAGGAGAAGUCUGCGGGUUCGAGUCCCGCACGGAACG [U3C A45U U64C], the yeast fitness was determined as 0.709.

As for GUCCCGUUGGCGUAAUGGUAACGCGUCUCCCUCCUAAGGUGAACACUGCGGGUUCGAGUCCCGUACGGAACG [U3C A40U G44C], the yeast fitness is 0.625.

Consider GUCCCGUUGGCGUAAUGGUAAUACGUCUCCCUCCUAAGGAGAAGACUGCGGGUUCGAGUCCCGUACGGAACG [U3C C22U G23A], for which the yeast fitness is ≤ 0.5.

GUCCCGUUGGAGUAAUGGUAACGCGUGUCCCUACUAAGGAGACGAAUGCGGGUUCGAGUCCCGUACGGAACG [U3C C11A C27G C33A A43C C46A]: the yeast fitness was determined as 0.687.

As for GUCUCGUUGGCGUAAUGGUAACGCGUCUCCCUCCUAAGGAGAAGACUGCGGGUUCGAGUCCCGUACGGAACG [U3C C4U], the yeast fitness stood at 1.01.

As for GUCACGUUGGCGUAAUGGUAACGCGUCUCCCUCCUAAGGAGAAGACUGCGGGUUCGAGUCCCGUCCGGAACG [U3C C4A A65C], the yeast fitness was found to be 0.62.

As to GUCCAGUUGGCGUAAUAGUAACGCGUCUCCCUCCUAAGGAGGAGACUGCGGGUUCGAGUCCCGAACGGAACG [U3C C5A G17A A42G U64A], the yeast fitness was ≤ 0.5.

Take GUCGCGUUGGCGUAUUGGUAACGCGUCUCCCUACUAAGGAGAAGACUGCGGCUUCGAGUCCCGUACGGAACG [U3C C4G A15U C33A G52C]: the yeast fitness is ≤ 0.5.

With GUCCCGUUGGCGUAAUGGUAACGCGUCUCCCUCCUAAGGAGAAGCCUACGGGUUCGAGUCCCGUACGGAACG [U3C A45C G48A], the yeast fitness was 0.937.

Regarding GUCGCGUUGGCGUAAUGGUAACGCGUCUCCCUCCUAAGGAGGAGACUGCGGGUUCGAGUCCCGUACGGAACG [U3C C4G A42G], the yeast fitness was 0.57.

Turning to GUCCCGUUGGCGUAAUGGUAAGGCGUCUCCCUCCUAAGGAGAAGACUGCGGGUUCGAGUCCCGUACGGACCG [U3C C22G A70C], the yeast fitness was 0.679.

For GUCCCGUUGGGGUAAUGGUAACGGGUCUCCCUCCUAAGGAGAAGACUGCGGGUGCGAGUCCCGUACGGAACG [U3C C11G C24G U54G], the yeast fitness is ≤ 0.5.

Consider GUCCCGUUGGCGUAAUGGUAACGCGUCUCCCUCCUAAGGUGAAGACUGCGGGUUCGAGUCCCGUACGGUACG [U3C A40U A69U], for which the yeast fitness stood at 0.755.

Turning to GUCCUGUUGGCGUAAUGGUAACGCGUCUCCCUCCUAAGGAGAAGACUGCGGGUUCGAGUCCCGUACGAAACG [U3C C5U G68A], the yeast fitness was ≤ 0.5.

For GUCCCGUUGGUCUAAUGGUAACGCGUCUCCCUCCUAAGGAGAAGACUGCGGGUUCGAGUCCCGUACGGAACG [U3C C11U G12C], the yeast fitness was ≤ 0.5.

Consider GUCCCGUUGGUGUAAUGGUAACGCGUGUCCCUCCUAAGGAGAAGACUGCGGAUUCGAGUCCCGUACGGAACG [U3C C11U C27G G52A], for which the yeast fitness is ≤ 0.5.

GUCCCGUUGGUGUAACGGUAACGCGUCUCGGUCCUAUGGAGAAGACUGCGGGUUCGAGUCCCGUACGGAACG [U3C C11U U16C C30G C31G A37U]: the yeast fitness is ≤ 0.5.

As for GUCCCGUUGGAGUAAUGGUAACGCGUGUCCCUACUAAGGAGACGAAUGCGGGUUCGAGUCCAGUAUGGAACG [U3C C11A C27G C33A A43C C46A C62A C66U], the yeast fitness was ≤ 0.5.

As for GUCUCGUUGGCGUAAUGGUAACGCGUCUCCCUCCUAAGGAGAAGACUGCGGGUUCGAGUACCGUAGGGAACG [U3C C4U C60A C66G], the yeast fitness is ≤ 0.5.

For the variant GUCCCGUUGGUGUAAUGGUAACGCGUCUCCCUCCUAAGGAGAAGACUGCGGGUUCGAGUCCCGUACGGAACG [U3C C11U], the yeast fitness is 1.06.

With GUCCGGUUGGCGUAAUGGUAACGCGUCGCCUUCCUAAGGAGAAGACUGCGAGUACGAGACCCGUACGGAACG [U3C C5G U28G C31U G51A U54A U59A], the yeast fitness is ≤ 0.5.

Turning to GUCCCGUUGGUGUAAUCGUAAAGGGUCCCCCUACUAAGGAGAAGACUGCGGGUUCGAGUCCCGUACGGAACG [U3C C11U G17C C22A C24G U28C C33A], the yeast fitness is ≤ 0.5.

With GUCCCGUUGGCGUAAUGGUAACGCGUCUCCCUCCUAAGGAGAAGGCUGCGGGUUCGAGUCCCGUACGGAACG [U3C A45G], the yeast fitness is 0.903.

For GUCUCGUUGGCGUAGUGGUAACGCGACUCCCACCUAAGGAGAAGACUGCGGGUUCGAGUCCCGUACGGAACG [U3C C4U A15G U26A U32A], the yeast fitness is 0.571.

Turning to GUCCCGUUGGAGUAAUGGUAACGUGUCUCCCUCCUAAGGAGGAGACUGCGGGUUCGAGUCCCGUACGGAACG [U3C C11A C24U A42G], the yeast fitness is 0.638.

Consider GUCCCGUUGGCGUAAUGGUAACGCGUCUCCCUCCUAAGGAGAAGACUGCGGGUUCGAGUCCCGUGCGGAACG [U3C A65G], for which the yeast fitness was 0.887.

Consider GUCCCGUUGGCGUAAUGGUAACGCGUCUCCCUCCUAAGGAGACGACUGCGGGUUCGAGUCCCGUACGGCACG [U3C A43C A69C], for which the yeast fitness is 0.762.

In the case of GUCCAGUUGGCGUAAUGGUAACGCGUCUCCCUCUAAAGGAGAAGACUGAGGGUACGAGUCCCGUACGGAACG [U3C C5A C34U U35A C49A U54A], the yeast fitness is ≤ 0.5.
